Screens (PubChem BioAssay)
RGS4 inh: RGS4 inhibitors, primary screen, cell-based, HEK293 M3R inducible RGS4, calcium flux | Regulator of G-protein signaling 4 (Homo sapiens), P49798 | Fluo-4 calcium flux; hits give high values; triggered by carbachol at its EC20 | B-score at 10 µM | 310,000 compounds, 0.45% hits | AID 463165, 2010;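 active means B-score, a plate-corrected calcium signal, over three deviations above library mean, with baseline fluorescence within five deviations of library mean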;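 further: RGS4 expression induced by doxycycline in cells with stable M3 receptor; B-score is computed from the integrated fluorescence ratio over baseline after carbachol; higher B-score means a larger calcium signal and so more RGS4 inhibition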
Target sequence (P49798 whole entry, looked up): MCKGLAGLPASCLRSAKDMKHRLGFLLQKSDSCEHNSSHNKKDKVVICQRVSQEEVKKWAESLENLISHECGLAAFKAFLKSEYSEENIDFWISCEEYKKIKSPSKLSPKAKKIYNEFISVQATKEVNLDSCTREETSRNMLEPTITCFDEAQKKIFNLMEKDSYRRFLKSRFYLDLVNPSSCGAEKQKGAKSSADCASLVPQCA
MrgX1 PAM: positive allosteric modulators of MrgX1, primary screen, HEK293 cells, Fluo-4 calcium flux; FDSS; hits give high values; 310,000 compounds, 0.63% hits; B-score at 10 µM; Mas-related G-protein coupled receptor member X1 (Homo sapiens), Q96LB2;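 active means plate-corrected calcium response at least 3 library SD above typical, normal starting fluorescence, not activating the receptor alone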;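 further: compound read alongside a low EC10 to EC30 dose of BAM8-22 agonist; peak minus trough fluorescence over baseline measured at the second addition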
Target sequence (Q96LB2 whole entry, looked up): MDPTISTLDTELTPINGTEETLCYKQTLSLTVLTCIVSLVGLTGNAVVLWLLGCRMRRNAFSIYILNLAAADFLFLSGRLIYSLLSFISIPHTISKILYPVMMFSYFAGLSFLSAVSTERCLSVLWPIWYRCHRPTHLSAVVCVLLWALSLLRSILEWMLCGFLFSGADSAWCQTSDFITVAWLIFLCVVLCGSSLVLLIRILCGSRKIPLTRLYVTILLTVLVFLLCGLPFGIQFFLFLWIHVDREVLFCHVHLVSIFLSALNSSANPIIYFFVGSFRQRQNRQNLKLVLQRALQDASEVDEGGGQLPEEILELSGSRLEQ
MrgX1 agonist: agonists of human MrgX1 receptor, primary screen, HEK293 cells, Fluo-4 calcium flux | Mas-related G-protein coupled receptor member X1 (Homo sapiens), Q96LB2 | Fluo-4 calcium fluorescence, agonist mode; hits give high values | B-score at 10 µM | 310,000 compounds, 0.44% hits | AID 588627, 2011;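 active means calcium response B-score plate-corrected fluorescence ratio at least 3 library SD, with starting fluorescence B-score inside 5 SD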
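Material: MrgX1-expressing HEK293 cells; input: 15,000 cells per well; doses: test compound given as first of three sequential additions; schedule: overnight plating before 1 h dye loading; technique: Fluo-4 NW calcium-flux fluorescence, kinetic read; evaluation: baseline-normalised fluorescence change ratio, B-scored; control set: plate-wise positive and negative controls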
RGS4 pot: RGS4 potentiators or activators, primary screen, cell-based, HEK293 M3R inducible RGS4, calcium flux; B-score at 10 µM; carbachol calcium flux Fluo4; hits give low values; 310,000 compounds, 0.92% hits;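 active means B-score of the integrated calcium signal more than 4 SD below the library mean, with starting fluorescence not abnormally high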;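 further: negative B-score means reduced calcium response which marks RGS4 activation or potentiation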
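test system = M3R-expressing HEK293 line, RGS4 induced by doxycycline | probe or stimulus = carbachol at ECmax as muscarinic agonist stimulus | timing = dye loading 30 min 37 °C, buffer rest 30 min RT | signal = calcium dye Fluo4 fluorescence | evaluation = B score from integrated fluorescence ratio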
MrgX1 antag: antagonists of human MrgX1 receptor, primary screen, HEK293 cells, Fluo-4 calcium flux | Mas-related G-protein coupled receptor member X1 (Homo sapiens), Q96LB2 | BAM8-22 antagonism; hits give low values | B-score at 10 µM | 310,000 compounds, 1.3% hits | AID 588676, 2011;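 active means calcium-response B-score plate-corrected more than 3 library SD below zero, starting fluorescence within 5 deviations, no agonist response on first addition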;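 further: peak minus trough fluorescence over baseline after final BAM8-22 challenge near maximal dose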
RGS4 inh valid: enhanced carbachol calcium response, M3R/RGS4 cells, RGS4 inhibitor project, cell-based, validation screen, HEK293 M3R/RGS4, calcium flux; carbachol calcium Fluo-4 fluorescence; carbachol added at its EC20; 0 = buffer wells, 100 = carbachol control; 1,700 compounds, 65% hits; shares compounds with RGS4 inh; AID 492999, 2010; calcium response, % at 10 µM;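 active means duplicate-averaged calcium response above the buffer-only control mean plus 5 SD of those controls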;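 further: integrated fluorescence ratio F max minus min over baseline F0; higher response in RGS4-induced cells means RGS4 inhibition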
M3R Ca ctr: carbachol calcium response in non-induced M3R cells, confirmation, counter-screen for RGS4 inhibitor project, cell-based, HEK293 M3R. shares compounds with RGS4 inh. carbachol calcium Fluo-4; submaximal (EC20) carbachol stimulus; buffer wells 0%, carbachol control wells 100%. activity (percent), % at 10 µM. 1,900 compounds, 20% hits; call rule not given here;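 further: RGS4 induction absent so cells express M3R without RGS4; higher means more calcium signal and flags a non-specific hit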
M3R basal Ca ctr: second RGS4 inhibitor counter-screen in uninduced cells lacking carbachol. calcium response (agonist-mode artifact), % at 10 µM. HEK293 M3R/RGS4 non-induced, Fluo-4 calcium, no carbachol; normalised: buffer wells 0%, carbachol wells 100%. 1,900 compounds, 22% hits. shares compounds with RGS4 inh. AID 493001;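 active means duplicate-averaged calcium rise in uninduced cells above buffer wells' mean plus 5 SD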
* = called active by the depositor; i = inactive; nt = no result given. Only some compounds are listed: those with a hit (about 3.5% of all), similar ones and a draw of the others.

SMILES	RGS4 inh	MrgX1 PAM	MrgX1 agonist	RGS4 pot	MrgX1 antag	RGS4 inh valid	M3R Ca ctr	M3R basal Ca ctr
CCN(CC)CCN(C(=O)c1ccc2c(c1)CCCC2)c1nc2ccc(OC)cc2s1	i	i	i	i	i	i	i	i
CNC(=O)C1CC(=O)N(CCc2ccc(OC)cc2)C(=Nc2ccc(OC)cc2)S1 (stereo not drawn)	i	i	i	i	i	nt	nt	nt
CC(Oc1cccc2cccnc12)C(=O)N/N=C/c1ccccc1 (stereo not drawn)	i	i	i	i	i	nt	nt	nt
N#Cc1c(NC(=O)CSc2nc(N)cc(=O)[nH]2)sc2c1CCCCCC2	i	i	i	i	i	nt	nt	nt
COc1ccc(/C=N/N=C/c2ccc(OC)c(OC)c2)cc1OC	i	i	i	i	i	nt	nt	nt
Cc1cc(Br)cc(C=Nc2ccc(N3CCOCC3)cc2)c1O	5.82*	i	i	i	i	21.0%*	40.0%*	168.0%*
Cc1ccc(NC(=O)c2cccc(Oc3ccc([N+](=O)[O-])cc3)c2)c(C(=O)O)c1	i	i	i	i	i	nt	nt	nt
Cc1ccc(-n2ncc3c(=O)[nH]c(SCC(=O)N4CCCc5ccccc54)nc32)cc1	i	i	i	i	i	nt	i	i
COc1ccc(NC(=O)N2CCCc3ccccc32)cc1	i	i	i	i	i	nt	nt	nt
CC(C)OP(=O)(OC(C)C)C1(NS(=O)(=O)c2ccc(Cl)cc2)C=C(Cl)C(=O)C(Cl)=C1	i	i	i	i	i	nt	nt	nt
O=C(CCN1Cc2ccccc2C1)c1ccc2c(c1)OCCO2	16.9*	i	i	i	i	95.0%*	i	23.0%*
O=C(CCN1CCc2ccccc2C(c2ccccc2)C1)c1ccc2c(c1)OCCO2 (stereo not drawn)	14.8*	i	43*	i	i	10.5%*	i	14.5%*
CCOC(=O)/C(=C\c1cccnc1)C(=O)c1cc(C(C)=O)c(Nc2ccccc2)s1	6.36*	i	i	i	i	42.0%*	i	9.5%*
CNC[C@H](O)c1ccc(O)c(O)c1	4.91*	i	38.7*	i	i	31.5%*	57.0%*	i
Cc1cc(NC(=O)c2cnn3c(C(F)F)cc(-c4ccccc4)nc23)no1	i	i	i	i	i	nt	nt	nt
COc1ccccc1NS(=O)(=O)c1ccc(O)c(NC(=S)NCC2CCCO2)c1 (stereo not drawn)	i	i	i	i	i	nt	nt	nt
c1ccc(-c2ccc(Oc3cc(N4CCOCC4)nc(-c4ccccc4)n3)cc2)cc1	i	i	i	i	i	nt	nt	nt
CN(CC(=O)Nc1ccc(Cl)c(C(F)(F)F)c1)C(=O)c1ccc(N2CCOCC2)c([N+](=O)[O-])c1	5.37*	i	i	i	i	11.5%*	i	7.5%*
Cc1nc2c(=O)n(C)c(=O)n(C)c2nc1Cl	11.9*	i	i	i	i	36.5%*	i	i
CCOC(=O)N1CCc2c(sc3c2c(=O)n(Cc2ccccc2)c(=O)n3Cc2ccc(C)cc2)C1	8.68*	i	i	i	i	38.0%*	30.0%*	i
COc1ccc(OC)c(NC(=O)CCN2CC(C)OC(C)C2)c1 (stereo not drawn)	i	i	i	i	i	nt	nt	nt
O=C(CNC(=O)c1ccccc1)N=Nc1c(O)[nH]c2ccc(Br)cc12	i	i	i	i	i	nt	nt	nt
O=C(CSc1nnc(SCc2ccccc2)s1)N/N=C/c1c[nH]c2ccccc12	i	nt	nt	i	nt	i	i	i
Cc1nn(CC2CC2)c(=O)n1-c1ccc(Oc2ccccc2)cc1	i	i	i	i	i	nt	nt	nt
CC(C)(C)c1cc(NCCCn2ccnc2)n2ncc(-c3ccccc3)c2n1	9.04*	i	i	i	i	10.5%*	i	i
SMILES	RGS4 inh	MrgX1 PAM	MrgX1 agonist	RGS4 pot	MrgX1 antag	RGS4 inh valid	M3R Ca ctr	M3R basal Ca ctr
O=C(NCC1CC1)c1onc(CSc2ccncc2)c1C(=O)NCC1CC1	i	i	i	i	i	nt	nt	nt
Cc1ccc(NC(=O)CN(C)C(=O)c2cccnc2Nc2cccc(C(F)(F)F)c2)cc1	6.83*	i	i	i	i	18.5%*	i	i
CC1=C(C(=O)c2ccccc2)C(c2cccc([N+](=O)[O-])c2)NC(=S)N1 (stereo not drawn)	10.4*	i	i	i	i	23.0%*	33.0%*	i
c1ccc(Cc2noc(CN3CCN(C4CCc5ccccc5C4)CC3)n2)cc1 (stereo not drawn)	i	i	i	i	i	nt	nt	nt
COc1ccc(S(=O)(=O)Nc2ccc(S(=O)(=O)Nc3ccc(F)cc3)cc2)cc1C	5.03*	i	i	i	i	22.0%*	i	i
Nc1c(C(=O)c2ccc(Cl)cc2)sc2c1c(=O)[nH]c(=O)n2-c1ccccc1	5.2*	i	i	i	i	37.5%*	i	26.0%*
O=c1c(Cl)c(Cl)cnn1Cc1nnc(-c2ccccc2Br)o1	72.2*	nt	nt	i	nt	142.5%*	42.5%*	i
COc1ccc(CN2C(=O)/C(=C/c3ccncc3)SC2=S)cc1	10.9*	i	i	i	i	25.0%*	i	22.0%*
O=[N+]([O-])c1ccc(N/N=C/c2ccc(OCc3cccc4ccccc34)cc2)nc1	i	i	i	i	i	nt	nt	nt
O=C1C=C(NC2=CC3OC(c4ccccc4)OCC3OC2=O)CCC1 (stereo not drawn)	7.73*	i	i	i	i	35.5%*	i	i
CCOC(=O)[C@@H]1[C@H]2COc3ccccc3[C@H]2N2C(=O)N(c3ccc(C)cc3)C(=O)[C@]12C	i	i	i	i	i	i	i	i
O=C(Nc1nc(-c2ccc(Oc3ccccc3)cc2)cs1)C1=COCCO1	20.6*	i	i	i	i	32.0%*	42.5%*	i
